Ten compounds from ChEMBL document CHEMBL1155720, “Antioxidant principles from Bauhinia tarapotensis” (J Nat Prod, 2001) can be followed below.

Format in all cases: functional
Assay [1] can be described thus: Antioxidant activity against beta-carotene and linoleic acid assessed asbleaching of beta-carotene at 60 mins by autooxidation assay. The gist of the method: (§1)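 β-carotene bleaching (Pratt method): linolenic acid 20 mg and Tween 20 200 mg plus β-carotene 2 mg in 10 mL CHCl3. CHCl3 removed, then 50 mL oxygen-saturated distilled water added. Samples oxidized at 50 °C for 3 h, A470 read at intervals. AA = 100[1 − (A0 − At)/(A00 − A0t)], comparing absorbance at start and at time t with and without compound.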

Assay [2] concerns Radical scavenging activity. The assay can be described thus: Antioxidant activity assessed as DPPH free radical scavenging activity after 30 mins. The gist of the method:
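Pure compound in methanol, 30 µL added to 3 mL of 0.004% DPPH in MeOH. A517 read after 30 min and percent inhibition calculated. IC50 is the concentration scavenging 50% of DPPH radical.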

A short description of assay [3]: Antioxidant activity assessed as trolox equivalents of ABTS radical scavenging activity by TEAC assay. The gist of the method:
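ABTS•+ made from 7 mM ABTS in water with 2.45 mM potassium persulfate, kept 12 h in the dark at room temperature. Diluted in PBS pH 7.4 to A734 0.70 and equilibrated at 30 °C. Samples in methanol at 0.3–2 mM, 10 µL added to 1 mL ABTS•+. Percent inhibition of A734 measured against a methanol blank, in triplicate, and plotted against concentration. TEAC is the Trolox concentration giving the same inhibition as 1 mM compound.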

Assay [4] is described as follows: Antioxidant activity against beta-carotene and linoleic acid assessed asbleaching of beta-carotene at 120 mins by autooxidation assay. The gist of the method: as §1

Take `COc1cc([C@H]2OC[C@]3(O[C@@H]4O[C@H](CO)[C@@H](O)[C@H](O)[C@H]4O)[C@@H](c4ccc(O)c(OC)c4)OC[C@H]23)ccc1O`: the Activity is 10.7 in assay [1], 0.935 in assay [3] and 8.5 in assay [4]. Further, the IC50 in assay [2] came out at 20.3 µM.

Turning to `O=C(O)c1c[nH]c2ccccc12`, the Activity in assay [1] was -10.1; in assay [3], 0.092; in assay [4], -6.5.

On to `C[C@@H]1O[C@@H](OC[C@H]2O[C@@H](Oc3c(-c4ccc(O)c(O)c4)oc4cc(O)cc(O)c4c3=O)[C@H](O)[C@@H](O)[C@@H]2O)[C@H](O)[C@H](O)[C@H]1O`, for which, in assay [3], the Activity turned out to be 2.42.

As to `Cc1cc(C(C)(C)C)c(O)c(C(C)(C)C)c1`, the Activity was 63.9 in assay [1] and 62.5 in assay [4].

As to `C[C@@H]1O[C@@H](O[C@@H]2[C@@H](O)[C@H](OCCc3ccc(O)c(O)c3)O[C@H](COC(=O)/C=C/c3ccc(O)c(O)c3)[C@H]2O)[C@H](O)[C@H](O)[C@H]1O` [ISOACTEOSIDE], the Activity in assay [1] came to 24.6; in assay [3], 1.23; in assay [4] it was 7.2. Also, the IC50 in assay [2] worked out at 1.3 µM.

Turning to `O=c1cc(-c2ccc(O[C@@H]3O[C@H](CO)[C@@H](O)[C@H](O)[C@H]3O)c(O)c2)oc2cc(O)cc(O)c12`, the Activity in assay [1] was found to be 16.2; in assay [3], 0.445; in assay [4], 10.

With `O=C1C=C[C@H](O)C[C@@]1(O)CCO` (relative stereo), the Activity in assay [1] was determined as 43; in assay [3], 0.076; in assay [4], 9.7.

In the case of `COc1cc([C@@H]2c3cc(O)c(OC)cc3C[C@H](CO)[C@H]2CO[C@@H]2O[C@H](CO)[C@@H](O)[C@H](O)[C@H]2O)ccc1O`, the values for the Activity in assay [1], in assay [3] and in assay [4] were -10, 0.826 and -6.2, respectively. Moreover, the IC50 in assay [2] was 10.5 µM.

For the compound `O=C(O)/C=C/c1ccc(O)c(O)c1`, in assay [3], the Activity was found to be 1.26.

In the case of `O=C(/C=C/c1ccc(O)c(O)c1)OCC(O)(CO)C(O)C(=O)O` (stereo not drawn), the Activity in assay [1] was found to be 25.2; in assay [3] it was 0.484; in assay [4], 20.5.
